Screening results deposited in PubChem by NMMLSC.
Sampled rows, rich in hits. Any-hit rate of the full collection: about 2.5%.
MEKK3 PB1 HTS: raises or lowers MEK5 binding to the human MEKK3 PB1 domain; binding response (% of control), % at 10 µM; Q99759; AID 1529; 290,000 tested, 1.4% active; bead-based flow cytometry, Alexa488-MEK5 binding to MEKK3; actives lie on both sides; 0 = blocked by unlabeled MEK5, 100 = vehicle;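 active means binding response more than 3 SD above or below the average of its plate-row segment, actives on both sides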;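 further: Alexa488 bead fluorescence after subtracting the streptavidin-only scavenger bead signal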
ABCB1 block: blocks JC-1 efflux by human ABCB1 transporter; P08183; 190,000 tested, 0.067% active; AID 1326; CCRF-Adr cells, flow cytometry; inhibition, % at 6.6 µM; in the data active means inhibition above about 40%;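 further: 0% = vehicle and 100% = reference inhibitor; higher value means more JC-1 retained so stronger ABCB1 efflux block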
MEKK2mut PB1 HTS: signal of MEK5 binding to mutant human MEKK2 PB1 domain; AID 1530; percent response, % at 10 µM; bead flow cytometry, Alexa488-MEK5 binding to MEKK2 mutant; 290,000 tested, 0.35% active; in the data active means percent response above about 24%, passing the limit was not always enough
ABCG2 inh: human ABCG2 inhibition, ABCB1 as counter-screen; Q9UNQ0; IgMXP3 cells, JC-1 efflux, flow cytometry; inhibition, % at 6.6 µM; 190,000 tested, 0.1% active; AID 1325;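 active means inhibition above 80%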;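 further: 0% = DMSO and 100% = nicardipine control wells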
Target sequence (Q9UNQ0 whole entry, looked up): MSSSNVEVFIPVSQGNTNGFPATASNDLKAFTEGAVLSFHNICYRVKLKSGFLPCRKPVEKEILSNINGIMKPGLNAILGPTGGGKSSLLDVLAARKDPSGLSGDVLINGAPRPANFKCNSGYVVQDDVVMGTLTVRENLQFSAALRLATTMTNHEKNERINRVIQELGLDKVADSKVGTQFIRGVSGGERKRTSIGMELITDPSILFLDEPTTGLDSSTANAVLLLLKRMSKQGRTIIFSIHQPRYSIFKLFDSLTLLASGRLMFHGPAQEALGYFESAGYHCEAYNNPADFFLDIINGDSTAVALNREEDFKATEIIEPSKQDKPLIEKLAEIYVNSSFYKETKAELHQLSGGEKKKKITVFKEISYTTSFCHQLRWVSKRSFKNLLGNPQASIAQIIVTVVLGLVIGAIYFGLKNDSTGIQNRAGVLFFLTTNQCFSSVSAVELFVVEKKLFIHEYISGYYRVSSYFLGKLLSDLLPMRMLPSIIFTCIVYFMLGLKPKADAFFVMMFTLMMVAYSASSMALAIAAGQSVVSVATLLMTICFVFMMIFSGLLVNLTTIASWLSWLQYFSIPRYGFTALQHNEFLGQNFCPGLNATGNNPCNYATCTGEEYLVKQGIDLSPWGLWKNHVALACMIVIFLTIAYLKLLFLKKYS
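System: two drug-resistant human cell lines, ABCG2 and ABCB1; controls: nicardipine high and DMSO low controls; times: 10 min exposure at 25 °C with rotation, no wash; detection: flow cytometry of retained JC-1 fluorescence; read-out basis: percent efflux inhibition, scaled nicardipine 100% to DMSO 0%; doses: one concentration, 6.6 µM final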
MEKK2 WT-MEK5: raises or lowers MEK5 binding to wildtype human MEKK2 PB1 domain. Q9Y2U5. bead flow cytometry, Alexa488-MEK5 binding to MEKK2 WT; actives lie on both sides. binding response (% of control), % at 10 µM. 290,000 tested, 1.1% active; in the data active means binding response below about 67% or above about 130%
Efflux pump mplx: antifungal efflux pump inhibition, Nile Red retention; S. cerevisiae Candida pump triplex; inhibition, % at 10 µM; 330,000 tested, 0.44% active; AID 485275;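 active means plate passing quality check with inhibition over a set limit, or well fluorescence over plate mean plus 4 SD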;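 further: Nile Red retained in pooled yeast measured as flow cytometry median fluorescence; 0% = buffer negative control and 100% = Enniatin B positive control; higher means more Nile Red kept so more efflux inhibition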
MEKK2wt confirm: raises or lowers MEK5 binding to wildtype human MEKK2, retest. shares compounds with MEKK3 PB1 HTS. bead flow cytometry, Alexa488-MEK5 binding to MEKK2 WT; actives lie on both sides. binding response (% of control), % at 10 µM. 5,900 tested, 2.4% active. AID 1892; in the data active means binding response below about 16% or above about 210%; inactive means in between
MEKK2mut-MEK5: signal of MEK5 binding to mutant human MEKK2, retest; shares compounds with MEKK3 PB1 HTS; bead flow cytometry, Alexa488-MEK5 binding to MEKK2 mutant; percent response, % at 10 µM; 5,900 tested, 2% active; AID 1893; in the data active means percent response mostly above about 71%, no sharp cut-off; inactive means mostly below about 38%;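 further: higher means compound restores mutant binding toward wildtype level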
MEKK3 confirm: MEKK3-MEK5 PB1 inhibition, single concentration confirmation; binding response (% of control), % at 10 µM; bead flow cytometry, Alexa488-MEK5 binding to MEKK3; hits give low values; shares compounds with MEKK3 PB1 HTS; 5,900 tested, 1.8% active; AID 1894;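 active means binding response below 72% of control, or above a set upper limit, though filed actives all read lower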;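 further: 100% = DMSO only wells and 0% = binding blocked by excess unlabeled MEK5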
* = called active by the depositor; . = no result given; [ ] = dose if it differs, or a comment.

SMILES | MEKK3 PB1 HTS | ABCB1 block | MEKK2mut PB1 HTS | ABCG2 inh | MEKK2 WT-MEK5 | Efflux pump mplx | MEKK2wt confirm | MEKK2mut-MEK5 | MEKK3 confirm
COc1cccc(CN2CCN(Cc3ccc(O)cc3)CC2CCO)c1 (stereo not drawn) | 46*[inhibitor] | 0 | -18 | 0 | 65 | 0 | 113 | 16 | 111
COc1cc(/C=C2\C(=O)NN(c3ccccc3)C2=O)ccc1OCC(N)=O | 134* | 0 | 2 | -1 | 122 | 0 | 102 | 3 | 102
CCOC(=O)C1=C(C)NC2=C(C(=O)CC(c3cccs3)C2)C1c1cccs1 (stereo not drawn) | 72*[inhibitor] | 1 | 3 | 3 | 79 | 0 | 96 | 0 | 101
Cc1ccc(-n2nc(-c3ccccc3)cc2Nc2ccccc2N)cc1 | 139* | 5 | 1 | 14 | 113 | 0 | 100 | -8 | 101
COc1ccccc1NC(=O)CSc1nc(N)c(C#N)cc1C#N | 130* | 5 | 0 | 5 | 109 | 0 | 104 | 14 | 105
O=C(COC(=O)/C=C/c1ccc([N+](=O)[O-])cc1)NNC(=O)c1ccccc1 | . | . | . | . | . | 0 | . | . | .
CCOC(=O)C(=O)N1CCN(c2ccccc2OC)CC1 | 71*[inhibitor] | 0 | -16 | 7 | 76 | 0 | 102 | 2 | 100
COc1cccc(-c2nc(Cc3ccc(OC)c(OC)c3)no2)c1 | 96 | -1 | 1 | 30 | -6.0*[inhibitor] | 0 | 99 | -2 | 97
Nc1nc(Nc2ccccc2)n[nH]1 | 74*[inhibitor] | . | 8 | . | 71 | 0 | 101 | 11 | 102
O=C(Nc1nc(-c2ccc(F)cc2)cs1)c1ccc(N2C(=O)CCC2=O)cc1 | 74*[inhibitor] | 0 | -7 | 0 | 79 | 0 | 93 | -2 | 90
Cc1cc(C)c(NC(=O)COC(=O)CCc2ccc(S(=O)(=O)N3CCCCC3)cc2)c(C)c1 | 106 | 1 | 13 | 5 | 106 | 0 | . | . | .
CCC(=O)NS(=O)(=O)c1ccc(-c2c(-c3ccccc3)noc2C)cc1 | 102 | . | 2 | . | 106 | . | . | . | .
O=C(CC(=O)Nc1ccccc1[N+](=O)[O-])Nc1ccccc1[N+](=O)[O-] | 106 | . | 2 | . | 105 | 0 | . | . | .
COc1ccc(C(C)C)cc1S(=O)(=O)N1CCN(C)CC1 | 133* | -2 | 10 | -3 | 133 | 0 | 112 | 3 | 107
NC1=NC2(CCCCC2)N=C(Nc2ccc(Br)cc2)N1 | 107 | 0 | 36 | -1 | 141* | 0 | 120 | 6 | 101
CCN(CC)CCNc1nc2cc(OC)c(OC)cc2c2nc(-c3ccccc3)nn12 | 108 | 4 | 10 | 4 | 143* | 0 | 111 | 3 | 95
COc1ccc(CCn2c(NN=C3CCCCC3)nc3c2c(=O)[nH]c(=O)n3C)cc1 | 65*[inhibitor] | . | -9 | . | 57*[inhibitor] | 0 | 99 | -1 | 97
CCN1CCN(Cc2ccc(NC(=O)c3cc(NC(=O)c4cc(C)on4)cc(OC)c3)cc2C(F)(F)F)CC1 | 113 | . | 30* | . | 193* | 0 | 144 | 30 | 106
COc1ccc(CCNC(=O)CCc2cn(C)c3ccccc23)c(OC)c1OC | 120 | . | 27* | . | 117 | 0 | 103 | 3 | 103
CCc1ccc(CNCc2ccc(OCC(O)CN(C)Cc3ccccc3)cc2)nc1 (stereo not drawn) | 105 | 2 | 59* | -1 | 170* | 0 | 148 | 28 | 109
O=c1c2ccccc2nnn1Cc1cccc2ccccc12 | 95 | 1 | 0 | 7 | 99 | 0 | . | . | .
O=C(O)/C=C/C(=O)Nc1cccc2cccnc12 | 100 | . | 4 | . | 103 | 0 | . | . | .
Cc1[nH]c2ccccc2c1C(=O)COC(=O)Cn1cnc2ccccc21 | 102 | 1 | 55* | 6 | 120 | 0 | 107 | 7 | 103
COc1ccc(C(=O)OC(C)C(=O)NCC2CCCCC2)cc1S(=O)(=O)N1CCOCC1 (stereo not drawn) | . | . | . | . | . | 0 | . | . | .
O=C(NC(NC(=S)Nc1ccc(Cl)cc1Cl)C(Cl)(Cl)Cl)c1cccc([N+](=O)[O-])c1 (stereo not drawn) | 141* | 0 | 14 | -1 | 145* | 0 | 131 | 17 | 111
SMILES | MEKK3 PB1 HTS | ABCB1 block | MEKK2mut PB1 HTS | ABCG2 inh | MEKK2 WT-MEK5 | Efflux pump mplx | MEKK2wt confirm | MEKK2mut-MEK5 | MEKK3 confirm
O=C(Nc1ccc(Oc2ccsc2C(=O)O)cc1)c1ccccc1F | 99 | . | 3 | . | 101 | 0 | . | . | .
Cn1c(-c2ccccc2)cc2ccccc21 | 106 | . | 7 | . | 104 | 0 | . | . | .
O=C(C[n+]1cccc2ccccc21)c1ccc(Br)cc1 | 24*[inhibitor] | . | 234* | . | . | 0 | 107 | 1 | 91
COCCCn1c(=O)c2ccccc2n(CC(=O)NC2CCCCC2)c1=O | 101 | . | 0 | . | 103 | 0 | . | . | .
CC(=O)OCCn1c(C)[n+](CCOC(C)=O)c2cc(Cl)c(Cl)cc21 | 101 | 0 | -2 | -1 | 94 | -1 | . | . | .
CCOc1ccccc1CN1CCNC(=O)C1CC(=O)NCCC1=CCCCC1 (stereo not drawn) | 103 | . | 24* | . | 127 | 0 | 125 | 15 | 104
CC(C)N(Cc1ccccc1)C(=O)CN1C(=O)NC(Cc2ccccc2)(c2ccccc2)C1=O (stereo not drawn) | 104 | . | 7 | . | 103 | -1 | . | . | .
COC(=O)N/N=C/c1cc(N=Nc2ccccc2)ccc1O | 95 | . | 0 | . | 97 | 0 | . | . | .
CCS(=O)(=O)N1CCN(S(=O)(=O)c2ccc(S(=O)(=O)NC3CC3)cc2)CC1 | 100 | . | -3 | . | 98 | 0 | . | . | .
CNC(=O)/C=C/c1cccc(C(F)(F)F)c1 | 73*[inhibitor] | 0 | -1 | 12 | 90 | 0 | 99 | 0 | 101
CC1CC(CCN)(c2ccccc2)C(C)CN1C (stereo not drawn) | 100 | . | 3 | . | 102 | 0 | . | . | .
COc1ccc2oc(C(=O)N(C)CCOc3ccccc3)c(C)c2c1 | 101 | . | 3 | . | 105 | 2 | . | . | .
COc1ccc(/C=C2\Sc3ccc(C(=O)NC4CC4)cc3N(C)C2=O)cc1OC | 102 | . | -5 | . | 99 | 0 | . | . | .
CCOC(=O)/C(=N/Nc1ccc(Cl)cc1)Sc1nnnn1-c1ccc(C)cc1 | 100 | -1 | -1 | -8 | 102 | 0 | . | . | .
Brc1ccc(-c2nc3ncccn3c2NC2CCCCC2)o1 | 129* | 0 | 8 | 0 | 123 | 0 | 101 | 4 | 102
